For series [1], the target named is T1, Neutrophil elastase (Homo sapiens) (UniProt P08246).
T1 sequence (whole entry): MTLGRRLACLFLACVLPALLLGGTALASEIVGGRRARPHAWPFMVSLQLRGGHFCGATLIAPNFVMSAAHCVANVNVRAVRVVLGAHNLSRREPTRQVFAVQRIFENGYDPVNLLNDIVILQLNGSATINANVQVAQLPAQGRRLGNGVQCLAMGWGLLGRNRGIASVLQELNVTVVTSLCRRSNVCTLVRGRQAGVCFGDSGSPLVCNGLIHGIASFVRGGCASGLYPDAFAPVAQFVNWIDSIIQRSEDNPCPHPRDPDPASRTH
Briefly: Inhibitory activity against Human leukocyte elastase as kinetic constant for inhibition (inactivation). In outline: (§1)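 Human leukocyte elastase inhibition measured in vitro at pH 7.8. Kinetic constants reported as k_inact (M⁻¹ s⁻¹), k_react (s⁻¹) and K_i* (nM).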

Series [2] concerns the target T2, Neutrophil elastase (Homo sapiens, UniProt P08246).
T2 sequence (P08246 whole entry): T1 sequence (whole entry)
Briefly: In vitro inhibitory activity against Human leukocyte elastase. The procedure, abridged: as §1

In series [3] the target is T1, Neutrophil elastase (Homo sapiens). The series is described as follows: Inhibitory activity against Human leukocyte elastase was determined in vitro and expressed as kinetic constant for inhibition (reactivity). The procedure, abridged:
as §1

A short description of series [4]: Acid dissociation constant was determined. Type of series: ADME.
For series [5], the target named is T2, Neutrophil elastase. Briefly: Inhibitory activity against Human leukocyte elastase was determined. The procedure, abridged:
as §1

The test system of series [6] is Cricetinae gen. sp. The series is described as follows: In vivo inhibitory activity of 10 mg/kg compound administered subcutaneously against Human leukocyte elastase induced hemorrhage in hamster. Type of series: functional, Cricetulus griseus. To be noted: sc, route subcutaneous. In outline:
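Hamsters dosed subcutaneously at 10 mg/kg, 1 min before intratracheal instillation of human leukocyte elastase (25 μg), to induce pulmonary hemorrhage. Readout is % inhibition of in vivo HLE activity, mean ± error.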

The test system of series [7] is Cricetinae gen. sp. The series is described as follows: In vivo inhibitory activity of 10 mg/kg compound administered intravenously against Human leukocyte elastase induced hemorrhage in hamster. Type of series: functional, Cricetulus griseus. The settings on record: route intravenous. In outline: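 Hamster elastase-induced pulmonary hemorrhage model: 10 mg/kg given intravenously 1 min before intratracheal human leukocyte elastase (25 μg). Result expressed as % inhibition of HLE activity, mean ± error.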

In series [8] the target is T1, Neutrophil elastase (Homo sapiens).

As for `CCOP(=O)(OCC)OCN1C(=O)c2c(C(C)C)cc(O)cc2S1(=O)=O`, in series [1], the K inact was determined as 3300 M⁻¹ s⁻¹. The compound further displayed a Ki on Neutrophil elastase [2] of 4.5 nM. Further, in series [3], the Kreact amounted to 1.4e-05 s⁻¹.

In turn, `O=C1c2ccccc2S(=O)(=O)N1COP(=O)(OCc1ccccc1)OCc1ccccc1` gave a pKa in series [4] of 2.26. Besides, the K inact in series [1] came out at 4100 M⁻¹ s⁻¹. This compound had a Ki at Neutrophil elastase [5] of 20.5 nM.

The compound `CCOP(=O)(OCC)OCN1C(=O)c2c(C(C)CC)cccc2S1(=O)=O` (stereo not drawn) displayed a K inact in series [1] of 800000 M⁻¹ s⁻¹. Further, the affinity on Neutrophil elastase [2] corresponds to a Ki of 0.07 nM. For the same compound, in series [3], the Kreact was 5.6e-05 s⁻¹. Also, in the series with Cricetinae gen. sp. [6], 10 mg/kg produced 83% inhibition in vivo.

The compound `CCOP(=O)(OCC)OCN1C(=O)c2c(C(C)C)cc(OC)cc2S1(=O)=O` came in with an inhibition in vivo at 10 mg/kg with Cricetinae gen. sp. [7] of 92%. The compound also registered a K inact in series [1] of 343000 M⁻¹ s⁻¹. This compound also gave a Kreact in series [3] of 1.2e-05 s⁻¹.

On to `O=C1c2ccccc2S(=O)(=O)N1COP(=O)(Oc1ccccc1)Oc1ccccc1`, for which the pKa in series [4] amounted to 1.91. This compound also showed a K inact in series [1] of 11000 M⁻¹ s⁻¹. On Neutrophil elastase [5], this compound had a Ki of 6.5 nM.

`O=C1c2ccccc2S(=O)(=O)N1COP(=O)(c1ccccc1)c1ccccc1` registered a pKa in series [4] of 3.34. Further, the K inact in series [1] came to 1900 M⁻¹ s⁻¹. The Ki on Neutrophil elastase [5] was determined as 30 nM.

As to `COP(=O)(OC)OCN1C(=O)c2ccccc2S1(=O)=O`, in series [4], the pKa worked out at 2.56. The K inact in series [1] is 800 M⁻¹ s⁻¹. The same compound registered a Ki on Neutrophil elastase [5] of 100 nM.

Take `CCOP(=O)(OCC)OCN1C(=O)c2c(C(C)C)cccc2S1(=O)=O`: testing at 10 mg/kg in the series with Cricetinae gen. sp. [7] gave an inhibition in vivo of 84%. The K inact in series [1] is 530000 M⁻¹ s⁻¹. The compound also registered a Ki at Neutrophil elastase [2] of 0.1 nM. Further, in series [3], the Kreact was found to be 5.3e-05 s⁻¹.

As for `CCCCOP(=O)(OCCCC)OCN1C(=O)c2ccccc2S1(=O)=O`, the pKa in series [4] came out at 2.59. Further, the K inact in series [1] is 4800 M⁻¹ s⁻¹. The compound also gave a Ki at Neutrophil elastase [5] of 17 nM.

`CCCCP(=O)(CCCC)OCN1C(=O)c2ccccc2S1(=O)=O`: the K inact in series [1] amounted to 2300 M⁻¹ s⁻¹. At Neutrophil elastase [5], this compound returned a Ki of 24 nM.

In series [4], `CCOP(=O)(OCC)OCN1C(=O)c2ccccc2S1(=O)=O` showed a pKa of 2.5. Moreover, the K inact in series [1] and in series [8] was 1100 M⁻¹ s⁻¹ in each case. The Ki on Neutrophil elastase [5] and on Neutrophil elastase [2] was 60 nM in each case. This compound also yielded a Kreact in series [3] of 6.6e-05 s⁻¹. The inhibition in vivo at 10 mg/kg in the series with Cricetinae gen. sp. [6] stood at 56%.

The values are drawn from ChEMBL document CHEMBL1128676, “Phosphonates and phosphinates: novel leaving groups for benzisothiazolone inhibitors of human leukocyte elastase” (J Med Chem, 1995).
